Source: ChEMBL document CHEMBL4033676, “Design, synthesis and biological evaluation of 3,4-dihydro-2(1H)-quinoline-O-alkylamine derivatives as new multipotent cholinesterase/monoamine oxidase inhibitors for the treatment of Alzheimer's disease” (Bioorg Med Chem, 2017)

How the values were obtained:
[1] = target: T1, Amine oxidase [flavin-containing] B (Homo sapiens, UniProt P27338); experiment: biochemical; assay type: cell-based
T1 sequence (P27338 whole entry): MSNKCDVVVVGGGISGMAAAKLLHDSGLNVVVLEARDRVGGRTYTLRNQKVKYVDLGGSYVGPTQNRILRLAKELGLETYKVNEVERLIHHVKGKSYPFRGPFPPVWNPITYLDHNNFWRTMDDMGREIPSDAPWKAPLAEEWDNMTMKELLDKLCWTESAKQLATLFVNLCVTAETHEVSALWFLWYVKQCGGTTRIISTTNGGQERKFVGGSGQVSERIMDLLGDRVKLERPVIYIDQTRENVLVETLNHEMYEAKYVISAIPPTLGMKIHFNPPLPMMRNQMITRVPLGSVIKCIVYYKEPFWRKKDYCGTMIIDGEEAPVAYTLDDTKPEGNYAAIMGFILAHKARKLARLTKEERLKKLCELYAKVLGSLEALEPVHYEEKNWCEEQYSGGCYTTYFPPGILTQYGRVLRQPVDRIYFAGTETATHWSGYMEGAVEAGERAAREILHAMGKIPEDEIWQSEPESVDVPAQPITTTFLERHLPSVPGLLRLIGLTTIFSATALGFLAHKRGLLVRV

[2] = target: T2, Acetylcholinesterase (Rattus norvegicus, UniProt P37136)
T2 sequence (P37136 whole entry): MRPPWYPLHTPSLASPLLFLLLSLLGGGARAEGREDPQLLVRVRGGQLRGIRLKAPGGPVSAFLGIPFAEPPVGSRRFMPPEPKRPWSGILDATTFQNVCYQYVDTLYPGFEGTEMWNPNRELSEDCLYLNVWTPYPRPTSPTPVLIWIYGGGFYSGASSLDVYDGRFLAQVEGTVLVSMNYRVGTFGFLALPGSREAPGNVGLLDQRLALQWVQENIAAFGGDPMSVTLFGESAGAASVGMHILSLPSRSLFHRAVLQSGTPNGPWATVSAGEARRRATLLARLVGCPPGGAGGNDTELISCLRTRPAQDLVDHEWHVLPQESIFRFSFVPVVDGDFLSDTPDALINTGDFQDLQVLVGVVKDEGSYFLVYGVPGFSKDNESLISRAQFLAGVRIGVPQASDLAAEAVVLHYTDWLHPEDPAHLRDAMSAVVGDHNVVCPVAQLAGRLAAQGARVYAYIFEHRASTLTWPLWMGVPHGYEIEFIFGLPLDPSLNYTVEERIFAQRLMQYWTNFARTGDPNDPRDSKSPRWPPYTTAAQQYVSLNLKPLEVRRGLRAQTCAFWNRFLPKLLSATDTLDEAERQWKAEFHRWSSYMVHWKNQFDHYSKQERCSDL

[3] = target: Acetylcholinesterase (Electrophorus electricus, UniProt O42275); experiment: Inhibition of electric eel AChE using acetylthiocholine chloride as substrate after 15 mins by Ellman's method
Sequence of Acetylcholinesterase (Electrophorus electricus, UniProt O42275) (O42275 whole entry): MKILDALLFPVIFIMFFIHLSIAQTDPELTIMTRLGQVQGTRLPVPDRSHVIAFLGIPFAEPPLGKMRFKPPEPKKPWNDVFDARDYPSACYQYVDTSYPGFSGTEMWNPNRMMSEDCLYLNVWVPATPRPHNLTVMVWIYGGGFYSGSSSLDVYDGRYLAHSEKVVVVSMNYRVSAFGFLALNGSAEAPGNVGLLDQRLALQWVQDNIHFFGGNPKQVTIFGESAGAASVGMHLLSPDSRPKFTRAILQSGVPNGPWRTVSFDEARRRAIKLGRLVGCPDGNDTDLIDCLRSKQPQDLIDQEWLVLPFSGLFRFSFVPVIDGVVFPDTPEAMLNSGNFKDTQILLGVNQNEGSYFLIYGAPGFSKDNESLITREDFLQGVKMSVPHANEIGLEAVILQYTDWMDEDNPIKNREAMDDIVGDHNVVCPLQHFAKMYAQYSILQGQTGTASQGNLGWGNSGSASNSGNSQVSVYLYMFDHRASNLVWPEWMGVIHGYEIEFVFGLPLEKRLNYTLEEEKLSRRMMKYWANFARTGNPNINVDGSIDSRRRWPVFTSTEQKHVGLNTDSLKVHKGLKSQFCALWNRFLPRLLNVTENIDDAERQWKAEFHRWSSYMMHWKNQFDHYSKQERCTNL

[4] = species on record: Rattus norvegicus; experiment: Selectivity index, ratio of IC50 for rat serum BuChE to IC50 for 5% rat cortex homogenate AChE
[5] = target: T3, Amine oxidase [flavin-containing] A (Homo sapiens, UniProt P21397); experiment: Inhibition of recombinant human MAO-A expressed in baculovirus infected BTI insect cells using kynuramine as substrate after 30 mins by fluorescence assay
T3 sequence (P21397 whole entry): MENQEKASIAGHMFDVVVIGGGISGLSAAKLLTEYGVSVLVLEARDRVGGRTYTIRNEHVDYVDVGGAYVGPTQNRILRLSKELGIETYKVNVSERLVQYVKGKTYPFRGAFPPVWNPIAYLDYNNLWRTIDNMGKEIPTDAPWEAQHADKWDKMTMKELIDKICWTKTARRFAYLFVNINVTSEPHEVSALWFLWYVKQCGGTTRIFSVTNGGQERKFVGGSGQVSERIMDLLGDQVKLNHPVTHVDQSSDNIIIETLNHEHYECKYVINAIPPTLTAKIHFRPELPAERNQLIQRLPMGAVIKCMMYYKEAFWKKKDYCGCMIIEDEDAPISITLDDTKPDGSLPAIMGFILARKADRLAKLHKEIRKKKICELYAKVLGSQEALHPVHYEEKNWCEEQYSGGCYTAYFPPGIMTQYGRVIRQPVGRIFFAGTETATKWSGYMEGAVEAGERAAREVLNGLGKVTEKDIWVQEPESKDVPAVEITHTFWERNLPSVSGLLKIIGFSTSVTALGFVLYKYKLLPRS

[6] = species on record: Homo sapiens; experiment: Selectivity index, ratio of IC50 for recombinant human MAO-B to IC50 for recombinant human MAO-A
[7] = target: Cholinesterase (Equus caballus, UniProt P81908); experiment: Inhibition of equine serum BuChE using butyrylthiocholine chloride as substrate after 15 mins by Ellman's method
Sequence of Cholinesterase (P81908 whole entry): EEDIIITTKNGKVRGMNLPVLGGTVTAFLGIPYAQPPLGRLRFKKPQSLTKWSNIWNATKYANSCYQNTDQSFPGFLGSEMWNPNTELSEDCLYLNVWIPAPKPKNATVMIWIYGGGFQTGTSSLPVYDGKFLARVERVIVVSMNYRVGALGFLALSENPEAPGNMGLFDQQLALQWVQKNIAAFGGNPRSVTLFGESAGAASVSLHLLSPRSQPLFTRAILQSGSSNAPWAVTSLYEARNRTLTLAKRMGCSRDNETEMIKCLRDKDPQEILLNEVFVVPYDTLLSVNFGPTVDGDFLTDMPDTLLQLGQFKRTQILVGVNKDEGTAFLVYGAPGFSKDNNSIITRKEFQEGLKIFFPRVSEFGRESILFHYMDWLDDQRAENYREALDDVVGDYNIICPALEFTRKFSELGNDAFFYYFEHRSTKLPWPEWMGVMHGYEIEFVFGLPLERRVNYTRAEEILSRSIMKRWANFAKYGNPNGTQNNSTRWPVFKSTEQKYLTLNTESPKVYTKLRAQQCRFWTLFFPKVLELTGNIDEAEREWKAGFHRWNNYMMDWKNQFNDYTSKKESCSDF
Outline: (§1)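 Ellman assay. Equine serum or rat serum BuChE pre-incubated with test compound at various concentrations (DMSO <1%) in 0.1 M phosphate buffer pH 8.0 for 15 min at 37°C. DTNB (0.2%) added, absorbance read at 412 nm. Inhibition % = (1−Ai/Ac)×100. IC50 is the mean of three independent experiments, each run in triplicate.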

[8] = Inhibition of rat serum BuChE using butyrylthiocholine chloride as substrate after 15 mins by Ellman's method
Outline: as §1

[9] = Selectivity index, ratio of IC50 for equine serum BuChE to IC50 for electric eel AChE

SMILES	IC50 [1]	IC50 [2]	IC50 [3]	Ratio IC50 [4]	IC50 [5]	Ratio IC50 [6]	IC50 [7]	IC50 [8]	Ratio IC50 [9]
O=C1CCc2ccc(OCCCN3CCC(N4CCCC4)CC3)cc2N1	19.2 µM	16 µM	5.8 µM	1.3	9.6 µM	2	39.6 µM	21.5 µM	6.9
CCN(CC)CCCCOc1ccc2c(c1)NC(=O)CC2	4 µM	14.5 µM	5.1 µM	0.7	7.7 µM	0.5	7.7 µM	9.5 µM	1.5
O=C1CCc2ccc(OCCCN3CCc4ccccc4C3)cc2N1	18.8 µM	15.5 µM	13.3 µM	0.8	8.6 µM	2.2	5.5 µM	12.6 µM	0.4
O=C1CCc2ccc(OCCCN3CCN(Cc4ccccc4)CC3)cc2N1	21.8 µM	12.6 µM	1.3 µM	2.7	6.6 µM	3.3	19.4 µM	34.2 µM	14.9
O=C1CCc2ccc(OCCCCN3CCc4ccccc4C3)cc2N1	6.9 µM	18.2 µM	10.1 µM	0.7	4.9 µM	1.4	3.8 µM	12.4 µM	0.4
O=C1CCc2ccc(OCCCCCN3CCN(c4ccccn4)CC3)cc2N1	20.3 µM	28.4 µM	15.6 µM	1.6	13 µM	1.6	6.2 µM	44.6 µM	0.4
C#CCN(CCCOc1ccc2c(c1)NC(=O)CC2)Cc1ccccc1	7.3 µM	26 µM	23.5 µM	1.2	9 µM	0.8	29.5 µM	30.3 µM	1.3
O=C1CCc2ccc(OCCCCN3CCN(Cc4ccccc4)CC3)cc2N1	9.4 µM	13.7 µM	6 µM	2.3	7.4 µM	1.3	10.7 µM	31.6 µM	1.8
CC(C)N1CCN(CCCOc2ccc3c(c2)NC(=O)CC3)CC1	26.1 µM	14 µM	6.2 µM	0.7	9.4 µM	2.8	20 µM	10.2 µM	3.3
O=C1CCc2ccc(OCCCCCCN3CCCC3)cc2N1	3.5 µM	3.4 µM	2.6 µM	2.5	1.3 µM	2.8	0.87 µM	8.5 µM	0.33
O=C1CCc2ccc(OCCCCCN3CCN(Cc4ccccc4)CC3)cc2N1	6.5 µM	15.7 µM	10 µM	1.9	2.4 µM	2.7	12.7 µM	29.6 µM	1.3
O=C1CCc2ccc(OCCCN3CCN(c4ccccn4)CC3)cc2N1	18 µM	20 µM	9.6 µM	2	1.1 µM	17.1	14.4 µM	39 µM	1.5
O=C1CCc2ccc(OCCCCCCN3CCN(Cc4ccccc4)CC3)cc2N1	4.3 µM	17.9 µM	12.9 µM	1.3	5.7 µM	0.7	6.6 µM	24 µM	0.5
C#CCN(CCCCOc1ccc2c(c1)NC(=O)CC2)Cc1ccccc1	9.1 µM	23.3 µM	21.4 µM	1.4	9.3 µM	1	19.1 µM	32.1 µM	0.9
O=C1CCc2ccc(OCCCN3CCCCC3)cc2N1	6.2 µM	16.5 µM	12.2 µM	1.4	13.1 µM	0.5	39 µM	22.9 µM	3.2
O=C1CCc2ccc(OCCCCCN3CCCCC3)cc2N1	17 µM	8.4 µM	12.8 µM	3.8	8.4 µM	2	32.8 µM	31.4 µM	2.6
O=C1CCc2ccc(OCCCCCN3CCc4ccccc4C3)cc2N1	5.9 µM	7.8 µM	9.1 µM	1.4	4.6 µM	1.3	0.9 µM	11.2 µM	0.1
CCN(CC)CCCCCCOc1ccc2c(c1)NC(=O)CC2	8.6 µM	41.9 µM	13.3 µM	0.6	5.4 µM	1.6	29.5 µM	24.3 µM	2.2
C#CCN(CCCCCCOc1ccc2c(c1)NC(=O)CC2)Cc1ccccc1	3.8 µM	13 µM	13.7 µM	1.9	1 µM	3.8	2.4 µM	24.5 µM	0.2
CC(C)N1CCN(CCCCCCOc2ccc3c(c2)NC(=O)CC3)CC1	24.9 µM	2.43 µM	0.76 µM	0.7	6.8 µM	3.7	2 µM	1.8 µM	2.7
O=C1CCc2ccc(OCCCCCCN3CCC(N4CCCC4)CC3)cc2N1	18.3 µM	12.3 µM	5.3 µM	1.6	6.2 µM	3	32.7 µM	20.2 µM	6.2
CC(C)N1CCN(CCCCCOc2ccc3c(c2)NC(=O)CC3)CC1	8.1 µM	3.2 µM	0.9 µM	0.9	8.2 µM	1	3.2 µM	2.7 µM	3.5
O=C1CCc2ccc(OCCCCCCN3CCCCC3)cc2N1	31.7 µM	6 µM	17.8 µM	4.5	9.4 µM	3.4	14.1 µM	27.2 µM	0.8
COc1cc2c(cc1OC)C(=O)C(CC1CCN(Cc3ccccc3)CC1)C2 (stereo not drawn) [DONEPEZIL]	–	–	–	–	–	–	–	4.42 µM	–
